As a reminder, the inhibition in vivo is the relative decrease from the control value, in per cent.

Structures are written as SMILES. Active and inactive are the calls of the source. The calls are words filed in the database; no cut-off is given here.

These results are taken from ChEMBL document CHEMBL1152452, “Modifications incorporated in CpG motifs of oligodeoxynucleotides lead to antagonist activity of toll-like receptors 7 and 9” (2009).

Experiment [1] relates to Mus musculus. Briefly: Immunostimulatory activity in C57BL/6 mouse assessed as inhibition of 5'-CTATCTGACGTTCTCTGT-3'-induced IL10 production in serum at 2 mg/kg, sc administered 24 hrs prior to 5'-CTATCTGACGTTCTCTGT-3' challenge measured after 2 hrs by Luminex multiplex assay. The format is functional, organism-based. Also noted: dose 2 mg/kg. The essentials:
(§1)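 C57BL/6 mice received 2 mg/kg ODN sc in one flank. After 24 h, the TLR9 agonist ODN was given at 0.5 mg/kg sc in the opposite flank. Blood was drawn 2 h later and serum cytokines/chemokines were quantified by Luminex multiplex assay. Percent inhibition was taken against the agonist alone. Representative of three experiments.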

Experiment [2] deals with Mus musculus. The experiment can be described thus: Immunostimulatory activity in C57BL/6 mouse assessed as inhibition of 5'-CTATCTGACGTTCTCTGT-3'-induced TNFalpha production in serum at 2 mg/kg, sc administered 24 hrs prior to 5'-CTATCTGACGTTCTCTGT-3' challenge measured after 2 hrs by Luminex multiplex assay. Set-up: dose 2 mg/kg. The format is functional, organism-based. The essentials: as §1

The subject of experiment [3] is J774. The experiment can be described thus: Inhibition of 5'-CTATCTGACGTTCTCTGT-3'-activated NF-kappaB activity in mouse J774 cells at 2.5 ug/ml after 1 hr by EMSA. The format is cell-based. The essentials: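 J774 murine macrophages were grown in DMEM with 10% FBS and antibiotics, plated at 5 × 10^6 cells/well, and co-incubated for 1 h with the agonist ODN (0.5 µg/mL) and test ODN (2.5 µg/mL). Nuclear extracts were prepared and NF-κB binding was analysed by EMSA on native polyacrylamide gels with autoradiography.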
(In general: A gel shift assay detects complexes by their altered migration in electrophoresis.)

The target of experiment [4] is T1, Toll-like receptor 9 (Mus musculus) (UniProt Q9EQU3).
T1 sequence (whole entry): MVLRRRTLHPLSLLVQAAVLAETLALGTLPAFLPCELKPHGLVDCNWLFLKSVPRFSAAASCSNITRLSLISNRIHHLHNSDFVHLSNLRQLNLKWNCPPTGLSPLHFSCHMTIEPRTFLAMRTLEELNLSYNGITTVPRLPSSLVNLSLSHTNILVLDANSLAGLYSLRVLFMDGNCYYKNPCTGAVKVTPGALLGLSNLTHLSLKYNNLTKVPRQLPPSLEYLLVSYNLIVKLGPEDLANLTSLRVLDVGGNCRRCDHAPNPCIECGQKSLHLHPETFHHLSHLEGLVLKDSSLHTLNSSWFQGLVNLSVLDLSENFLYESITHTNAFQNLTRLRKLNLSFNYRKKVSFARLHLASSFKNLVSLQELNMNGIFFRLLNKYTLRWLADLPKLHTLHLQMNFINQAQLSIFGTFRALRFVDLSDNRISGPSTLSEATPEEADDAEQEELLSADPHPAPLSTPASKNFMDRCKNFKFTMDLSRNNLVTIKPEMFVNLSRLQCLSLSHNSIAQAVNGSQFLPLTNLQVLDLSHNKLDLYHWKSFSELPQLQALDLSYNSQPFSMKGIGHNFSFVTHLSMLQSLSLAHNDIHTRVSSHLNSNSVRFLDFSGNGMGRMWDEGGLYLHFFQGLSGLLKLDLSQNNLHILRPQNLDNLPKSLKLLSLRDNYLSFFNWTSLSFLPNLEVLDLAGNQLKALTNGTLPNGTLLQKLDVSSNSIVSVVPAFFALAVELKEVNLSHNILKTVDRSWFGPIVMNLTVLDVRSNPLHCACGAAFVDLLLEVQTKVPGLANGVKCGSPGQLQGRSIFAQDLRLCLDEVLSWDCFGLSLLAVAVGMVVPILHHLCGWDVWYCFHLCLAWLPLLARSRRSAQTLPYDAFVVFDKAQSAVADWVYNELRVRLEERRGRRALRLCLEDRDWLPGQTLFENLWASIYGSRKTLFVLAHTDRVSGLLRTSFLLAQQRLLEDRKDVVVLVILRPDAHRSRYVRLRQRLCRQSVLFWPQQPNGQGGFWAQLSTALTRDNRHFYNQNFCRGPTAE
The experiment can be described thus: Activation of mouse TLR9 expressed in HEK293 cells assessed as NF-kappaB level at 1 ug/mL after 18 hrs by reporter gene assay. It counts as cell-based. The essentials: (§2)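 HEK293 cells stably expressing mouse TLR9 were transiently transfected with a SEAP reporter for 6 h, then stimulated with ODN at 0.1, 0.3 or 1 μg/mL for 18 h. Reporter expression is given as fold change in NF-κB activity over medium. Representative of two independent experiments.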
In general terms: A reporter such as luciferase makes a cellular process visible.

Experiment [5] deals with Mus musculus. Briefly: Immunostimulatory activity in C57BL/6 mouse assessed as induction of IL12 level in serum at 2 mg/kg, sc after 2 hrs by sandwich ELISA. The format is functional, organism-based. Set-up: dose 2 mg/kg. Summed up: (§3)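 Female C57BL/6 mice, 5–6 weeks old, n = 3, received a single 2 mg/kg subcutaneous ODN injection in the right flank. Blood was taken by retro-orbital bleeding 2 h later. Naive mice served as baseline. Representative of three experiments.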
For orientation: ELISA stands for enzyme-linked immunosorbent assay.

In experiment [6] the test system is J774. Briefly: Activation of NF-kappaB in mouse J774 cells at 2.5 ug/ml after 1 hr by EMSA. The format is cell-based. Summed up:
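Murine J774 macrophages in DMEM with 10% FBS and antibiotics, plated at 5×10^6 cells/well. ODNs were given alone or together for 1 h. For inhibition, the agonist ODN at 0.5 μg/mL was co-incubated with the modified ODN at 2.5 μg/mL. Nuclear extracts were resolved by EMSA on native polyacrylamide gels and read by autoradiography.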

The subject of experiment [7] is Mus musculus. The experiment can be described thus: Immunostimulatory activity in C57BL/6 mouse assessed as induction of MCP1 level in serum at 2 mg/kg, sc after 2 hrs by Luminex multiplex assay. It counts as functional, organism-based. Also noted: dose 2 mg/kg. Summed up: as §3
In experiment [8] the target is T1, Toll-like receptor 9 (Mus musculus). Briefly: Activation of mouse TLR9 expressed in HEK293 cells assessed as NF-kappaB level at 0.1 ug/mL after 18 hrs by reporter gene assay. It counts as cell-based. Summed up: as §2
The subject of experiment [9] is Mus musculus. The experiment can be described thus: Immunostimulatory activity in C57BL/6 mouse assessed as induction of TNFalpha level in serum at 2 mg/kg, sc after 2 hrs by Luminex multiplex assay. It counts as functional, organism-based. Set-up: dose 2 mg/kg. The essentials:
as §3

Experiment [10] deals with Mus musculus. The experiment can be described thus: Immunostimulatory activity in C57BL/6 mouse assessed as inhibition of 5'-CTATCTGACGTTCTCTGT-3'-induced IL12 production in serum at 2 mg/kg, sc administered 24 hrs prior to 5'-CTATCTGACGTTCTCTGT-3' challenge measured after 2 hrs by sandwich ELISA. Conditions: C57BL/6, sc, route subcutaneous. The format is functional. Summed up: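 C57BL/6 mice were pretreated sc in the right flank with 2, 5 or 10 mg/kg ODN. After 24 h, the TLR9 agonist ODN was given at 0.5 mg/kg sc in the left flank. Serum IL-12 was measured by ELISA 2 h later. Representative of two experiments.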

Another experiment deals with Splenocyte. The experiment can be described thus: Immunostimulatory activity in C57BL/6 mouse splenocytes assessed as induction of IL12 secretion at 2 to 10 ug/ml after 24 hrs by sandwich ELISA. It counts as functional, cell-based. The essentials: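 C57BL/6 splenocytes (mice 5–8 weeks) at 5 × 10^6 cells/mL in RPMI complete medium. ODNs dissolved in PBS were added and the cells incubated at 37 °C for 24 h. Supernatant IL-12 or IL-6 was measured by sandwich ELISA. Runs were done two or three times, in duplicate per concentration.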

Turning to `Cc1cn([C@@H]2O[C@H](COP(=O)(S)O[C@H]3C[C@H](n4ccc(N)nc4=O)O[C@@H]3COP(=O)(S)O[C@H]3C[C@H](n4cc(C)c(=O)[nH]c4=O)O[C@@H]3COP(=O)(S)O[C@H]3C[C@H](n4ccc(N)nc4=O)O[C@@H]3COP(=O)(S)O[C@H]3C[C@H](n4cc(C)c(=O)[nH]c4=O)O[C@@H]3COP(=O)(S)O[C@H]3C[C@H](n4cc(C)c(=O)[nH]c4=O)O[C@@H]3COP(=O)(S)O[C@H]3C[C@H](n4cnc5c(=O)[nH]c(N)nc54)O[C@@H]3COP(=O)(S)O[C@H]3C[C@H](n4ccc(N)nc4=O)O[C@@H]3COP(=O)(S)O[C@H]3C[C@H](n4cnc5c(N)ncnc54)O[C@@H]3COP(=O)(S)O[C@H]3C[C@H](n4cnc5c(=O)[nH]c(N)nc54)O[C@@H]3COP(=O)(S)O[C@H]3C[C@H](n4cc(C)c(=O)[nH]c4=O)O[C@@H]3COP(=O)(S)O[C@H]3C[C@H](n4ccc(N)nc4=O)O[C@@H]3COP(=O)(S)O[C@H]3C[C@H](n4cc(C)c(=O)[nH]c4=O)O[C@@H]3COP(=O)(S)O[C@H]3C[C@H](n4cnc5c(N)ncnc54)O[C@@H]3COP(=O)(S)O[C@H]3C[C@H](n4cc(C)c(=O)[nH]c4=O)O[C@@H]3COP(=O)(S)O[C@@H]3C[C@@H](n4ccc(N)nc4=O)O[C@H]3CO)[C@@H](OP(=O)(S)OC[C@H]3O[C@@H](n4cnc5c(=O)[nH]c(N)nc54)C[C@@H]3OP(=O)(S)OC[C@H]3O[C@@H](n4cc(C)c(=O)[nH]c4=O)C[C@@H]3O)[C@H]2O)c(=O)[nH]c1=O` (some centres not stated), the result in the experiment with Mus musculus [1], with Mus musculus [2], in the experiment with J774 [3] and in the experiment on Splenocyte was Active. In addition, the outcome (in [4]; in the experiment on Mus musculus [5]; with J774 [6]; in the experiment with Mus musculus [7]; in experiment [8]; in the experiment with Mus musculus [9]) was inactive. The inhibition in vivo at 2 mg/kg in the experiment on Mus musculus [10] was 50%.
For the molecule `COC1[C@H](n2cnc3c(=O)[nH]c(N)nc32)O[C@H](COP(=O)(S)O[C@H]2C[C@H](n3cc(C)c(N)nc3=O)O[C@@H]2COP(=O)(S)O[C@H]2C[C@H](n3cnc4c(N)ncnc43)O[C@@H]2COP(=O)(S)O[C@H]2C[C@H](n3cnc4c(=O)[nH]c(N)nc43)O[C@@H]2COP(=O)(S)O[C@H]2C[C@H](n3cc(C)c(=O)[nH]c3=O)O[C@@H]2COP(=O)(S)O[C@H]2C[C@H](n3ccc(N)nc3=O)O[C@@H]2COP(=O)(S)O[C@H]2C[C@H](n3cc(C)c(=O)[nH]c3=O)O[C@@H]2COP(=O)(S)O[C@H]2C[C@H](n3cnc4c(N)ncnc43)O[C@@H]2COP(=O)(S)O[C@H]2C[C@H](n3cc(C)c(=O)[nH]c3=O)O[C@@H]2COP(=O)(S)O[C@H]2C[C@H](n3ccc(N)nc3=O)O[C@@H]2CO)[C@H]1OP(=O)(S)OC[C@H]1O[C@@H](n2cc(C)c(=O)[nH]c2=O)C[C@@H]1OP(=O)(S)OC[C@H]1O[C@@H](n2cc(C)c(=O)[nH]c2=O)C[C@@H]1OP(=O)(S)OC[C@H]1O[C@@H](n2ccc(N)nc2=O)C[C@@H]1OP(=O)(S)OC[C@H]1O[C@@H](n2cc(C)c(=O)[nH]c2=O)C[C@@H]1OP(=O)(S)OC[C@H]1O[C@@H](n2ccc(N)nc2=O)C[C@@H]1OP(=O)(S)OC[C@H]1O[C@@H](n2cc(C)c(=O)[nH]c2=O)C[C@@H]1OP(=O)(S)OC[C@H]1O[C@@H](n2cnc3c(=O)[nH]c(N)nc32)C[C@@H]1OP(=O)(S)OC[C@H]1O[C@@H](n2cc(C)c(=O)[nH]c2=O)C[C@@H]1O` (some centres not stated), the outcome with Mus musculus [1], in the experiment with Mus musculus [2], in the experiment with J774 [3] and with Splenocyte was Active. Moreover, the result (in [4]; in the experiment on Mus musculus [5]; in the experiment with J774 [6]; with Mus musculus [7]; in experiment [8]; with Mus musculus [9]) was inactive. The inhibition in vivo at 2 mg/kg with Mus musculus [10] amounted to 14%.
